Measured values as given in ChEMBL document CHEMBL4052793, “Synthesis and Biological Evaluation of Paclitaxel and Camptothecin Prodrugs on the Basis of 2-Nitroimidazole” (ACS Med Chem Lett, 2017).

How the values were obtained:
[1] = Prodrug conversion assessed as Escherichia coli nitroreductase mediated SN38 reduction by measuring half life at 10 uM in presence of NADPH by HPLC method; type: ADME; conditions: isolated protein
Summary of the method: (§1)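 Prodrugs at 10 μM (1% DMSO) in PBS pH 7.4 incubated at 37 °C with E. coli nitroreductase (50 μg/mL) and NADPH (1 μmol/mL) for up to 1 h. Prodrug loss and active drug release tracked by HPLC.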

NCI-H460 [2] = test: Cytotoxicity against human NCI-H460 cells assessed as growth reduction under hypoxic condition after 72 hrs by MTT assay; type: functional, cell-based; conditions: NCI-H460, 72 h
Summary of the method: (§2)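 H460 lung and HT29 colon carcinoma cells exposed to a range of compound concentrations for 72 h, either in air (normoxic) or under hypoxia (94% N2, 5% CO2, 1% O2). Viability/proliferation read by MTT; IC50 for proliferation inhibition.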

[3] = Selectivity ratio, IC50 for human H460 cells under normoxic condition to IC50 for human H460 cells under hypoxic condition; type: functional
[4] = Prodrug conversion in Pd/C assessed as PTX formation at 1 mg after 2 hrs in presence of H2 by LC/MS method
Summary of the method: (§3)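 Chemical reduction over Pd/C under H2 in THF at 37 °C. Products were analysed to follow release of the parent drug.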

NCI-H460 [5] = test: Cytotoxicity against human NCI-H460 cells assessed as growth reduction under normoxic condition after 72 hrs by MTT assay; type: functional, cell-based; conditions: NCI-H460, 72 h; summary of the method: as §2
Mus musculus = species: Mus musculus; test: Drug degradation in mouse plasma assessed as compound half life at 10 uM by HPLC method
[6] = Prodrug conversion in Pd/C assessed as 2-aminoimidazole intermediate of 3C-PTX formation at 1 mg after 2 hrs in presence of H2 by LC/MS method; summary of the method: as §3
[7] = Drug degradation in human plasma assessed as compound half life at 10 uM by HPLC method; type: ADME, cell-free
Summary of the method: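 Incubated in human plasma in vitro; remaining prodrug followed by HPLC over time and half-life derived.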

HT-29 [8] = test: Cytotoxicity against human HT-29 cells assessed as growth reduction under normoxic condition after 72 hrs by MTT assay; type: functional, cell-based; conditions: HT-29, 72 h; summary of the method: as §2
[9] = Half life in ABS buffer at 10 uM at pH 5.0 by HPLC method; type: physicochemical
HT-29 [10] = test: Cytotoxicity against human HT-29 cells assessed as growth reduction under hypoxic condition after 72 hrs by MTT assay; type: functional, cell-based; conditions: HT-29, 72 h; summary of the method: as §2
[11] = Half life in PBS buffer at 10 uM at pH 6.5 by HPLC method; type: physicochemical
[12] = Half life in PBS buffer at 10 uM at pH 7.4 by HPLC method; type: physicochemical
HT-29 [13] = test: Selectivity ratio, IC50 for human HT-29 cells under normoxic condition to IC50 for human HT29 cells under hypoxic condition; type: functional
[14] = Prodrug conversion assessed as Escherichia coli nitroreductase mediated 2-aminoimidazole intermediate of 2C-PTX formation at 10 uM after 1 hr in presence of NADPH by HPLC method; type: ADME; conditions: isolated protein; summary of the method: as §1
[15] = Prodrug conversion in Pd/C assessed as 2-aminoimidazole intermediate of 2C-PTX formation at 1 mg after 2 hrs in presence of H2 by LC/MS method; summary of the method: as §3
[16] = Prodrug conversion in Pd/C assessed as SN38 formation at 1 mg after 2 hrs in presence of H2 by LC/MS method; summary of the method: as §3
[17] = Prodrug conversion in Pd/C assessed as 2-aminoimidazole intermediate of 3C-SN38 formation at 1 mg after 2 hrs in presence of H2 by LC/MS method; summary of the method: as §3
[18] = Drug level in Pd/C treated with 3C-PTX at 1 mg in presence of H2 after 2 hrs by LC/MS method; summary of the method: as §3
[19] = Drug level in Pd/C treated with 2C-PTX at 1 mg in presence of H2 after 2 hrs by LC/MS method; summary of the method: as §3
[20] = Drug level in Pd/C using 1 mg 3C-SN38 assessed as compound formation in presence of H2 after 2 hrs by LC/MS method; summary of the method: as §3

Row | Structure (SMILES) | t1/2 [1] | half-life at 10 µM (Mus musculus) | half-life at 10 µM [7] | half-life at 10 µM [9] | half-life at 10 µM [11] | half-life at 10 µM [12] | IC50 (NCI-H460 [2]) | Ratio IC50 [3] | Drug metabolism [4] | IC50 (NCI-H460 [5]) | IC50 (HT-29 [8]) | IC50 (HT-29 [10]) | Ratio IC50 (HT-29 [13]) | also measured
1 | CC(=O)O[C@H]1C(=O)[C@@]2(C)[C@H]([C@H](OC(=O)c3ccccc3)[C@]3(O)C[C@H](OC(=O)[C@H](O)[C@@H](NC(=O)c4ccccc4)c4ccccc4)C(C)=C1C3(C)C)[C@]1(OC(C)=O)CO[C@@H]1C[C@@H]2O [PACLITAXEL] | – | – | – | – | – | – | – | – | – | – | 14 nM | 15 nM | – | Drug metabolism [18]: Metabolite detected; Drug metabolism [19]: Metabolite detected
2 | CCc1c2c(nc3ccc(O)cc13)-c1cc3c(c(=O)n1C2)COC(=O)[C@@]3(CC)OC(=O)OCCn1ccnc1[N+](=O)[O-] | 0.5 h | 0.783 h | 6 h | > 48 h | 41 h | > 48 h | 63 nM | 1.44 | – | 91 nM | > 10000 nM | 9560 nM | >1.05 | –
3 | CCc1c2c(nc3ccc(O)cc13)-c1cc3c(c(=O)n1C2)COC(=O)[C@]3(O)CC [7-ETHYL-10-HYDROXYCAMPTOTHECIN] | – | – | – | – | – | – | 47 nM | 1.06 | – | – | 96 nM | 119 nM | 0.82 | Drug metabolism [20]: Metabolite detected

Continued, in another order:

Row | t1/2 [1] | half-life at 10 µM (Mus musculus) | half-life at 10 µM [7] | half-life at 10 µM [9] | half-life at 10 µM [11] | half-life at 10 µM [12] | Structure (SMILES) | IC50 (NCI-H460 [2]) | Ratio IC50 [3] | Drug metabolism [4] | IC50 (NCI-H460 [5]) | IC50 (HT-29 [8]) | IC50 (HT-29 [10]) | Ratio IC50 (HT-29 [13]) | also measured
4 | <= 10 min | 0.917 h | 6 h | > 48 h | 24 h | 36 h | CC(=O)O[C@H]1C(=O)[C@@]2(C)[C@H]([C@H](OC(=O)c3ccccc3)[C@]3(O)C[C@H](OC(=O)[C@H](OC(=O)OCCCn4ccnc4[N+](=O)[O-])[C@@H](NC(=O)c4ccccc4)c4ccccc4)C(C)=C1C3(C)C)[C@]1(OC(C)=O)CO[C@@H]1C[C@@H]2O | 18 nM | 1.17 | Metabolite detected | 21 nM | 290 nM | 159 nM | 1.82 | Drug metabolism [6]: Metabolite detected
5 | <= 10 min | 0.333 h | 2 h | 48 h | 24 h | 28 h | CC(=O)O[C@H]1C(=O)[C@@]2(C)[C@H]([C@H](OC(=O)c3ccccc3)[C@]3(O)C[C@H](OC(=O)[C@H](OC(=O)OCCn4ccnc4[N+](=O)[O-])[C@@H](NC(=O)c4ccccc4)c4ccccc4)C(C)=C1C3(C)C)[C@]1(OC(C)=O)CO[C@@H]1C[C@@H]2O | 6 nM | 1.5 | Metabolite detected | 9 nM | 140 nM | 45 nM | 3.11 | Drug metabolism [14]: Metabolite_Notdetected; Drug metabolism [15]: Metabolite detected
6 | <= 10 min | 0.617 h | 2 h | 40 h | > 48 h | > 48 h | CCc1c2c(nc3ccc(O)cc13)-c1cc3c(c(=O)n1C2)COC(=O)[C@@]3(CC)OC(=O)OCCCn1ccnc1[N+](=O)[O-] | 99 nM | 2.03 | – | 201 nM | > 10000 nM | 6020 nM | >1.67 | Drug metabolism [16]: Metabolite detected; Drug metabolism [17]: Metabolite detected
